Laboratory results taken from ChEMBL document CHEMBL1177882, “Novel bisstyryl derivatives of bakuchiol: targeting oral cavity pathogens” (2010).
Values after ≈ are worked out from the molar mass of the structure shown.

Tests used:
Streptococcus mutans [1] = assay: Antibacterial activity against Streptococcus mutans ATCC 25175 assessed as inhibition of biofilm formation after 18 hrs; format: functional
Outline: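 Single-species S. mutans biofilm grown in flat-bottom polystyrene wells, BHI with 2% sucrose, 6 × 10^7 cfu/ml final, compound twofold 0.12–128 µg/ml, 18 h at 37 °C in 5% CO2. Wells rinsed with PBS pH 7.2, methanol-fixed, stained with 0.1% crystal violet, eluted in 95% ethanol, A595 read. % inhibition relative to untreated control; MBIC50 is the lowest concentration giving ≥50% inhibition.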

Streptococcus sanguinis [2] = assay: Antibacterial activity against Streptococcus sanguinis ATCC 10556 after 24 hrs by broth microdilution method; settings: ATCC 10556, 24 h
Prevotella intermedia = assay: Antibacterial activity against Prevotella intermedia ATCC 25611 after 48 hrs by broth microdilution method; format: functional; settings: ATCC 25611, 48 h
Outline: (§1)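 Broth microdilution MIC for obligate anaerobes, run in their growth media (Wilkins–Chalgren for F. nucleatum and P. intermedia; supplemented Todd Hewitt broth for P. gingivalis). Inoculum suspended in Brucella broth, final 5 × 10^6 cfu/ml. Twofold dilutions, final 0.12–128 µg/ml. Incubated anaerobically (90% N2/5% H2/5% CO2) at 37 °C for 48 h; MIC is the lowest concentration without turbidity.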

Streptococcus sanguinis [3] = assay: Antibacterial activity against Streptococcus sanguinis ATCC 10556 after 48 hrs by broth microdilution method; format: functional; settings: ATCC 10556, 48 h
Streptococcus mutans [4] = assay: Ratio of compound MBIC50 to bakuchiol MBIC50 for Streptococcus mutans ATCC 25175; format: functional
Outline: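 MBIC50 from crystal-violet S. mutans biofilm assay (BHI + 2% sucrose, 18 h, 37 °C, 5% CO2, A595 read) for each compound, divided by the bakuchiol MBIC50 from the same assay.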

Streptococcus mutans [5] = assay: Antibacterial activity against Streptococcus mutans ATCC 25175 after 24 hrs by broth microdilution method; settings: ATCC 25175, 24 h
Actinomyces viscosus [6] = assay: Antibacterial activity against Actinomyces viscosus ATCC 15987 after 24 hrs by broth microdilution method; settings: ATCC 15987, 24 h
Porphyromonas gingivalis = assay: Antibacterial activity against Porphyromonas gingivalis ATCC 33277 after 48 hrs by broth microdilution method; format: functional; settings: ATCC 33277, 48 h; outline: as §1
Actinomyces viscosus [7] = assay: Antibacterial activity against Actinomyces viscosus ATCC 15987 after 48 hrs by broth microdilution method; format: functional; settings: ATCC 15987, 48 h
Streptococcus mutans [8] = assay: Antibacterial activity against Streptococcus mutans ATCC 25175 after 48 hrs by broth microdilution method; format: functional; settings: ATCC 25175, 48 h
Fusobacterium nucleatum = assay: Antibacterial activity against Fusobacterium nucleatum ATCC 10953 after 48 hrs by broth microdilution method; format: functional; settings: ATCC 10953, 48 h; outline: as §1

MIC (Streptococcus sanguinis [2]): 4 µg/mL (≈ 11.4 µM) | MIC (Prevotella intermedia): 2 µg/mL (≈ 5.71 µM) | MIC (Streptococcus mutans [5]): 4 µg/mL (≈ 11.4 µM) | MIC (Actinomyces viscosus [6]): 4 µg/mL (≈ 11.4 µM) | MIC (Porphyromonas gingivalis): 2 µg/mL (≈ 5.71 µM) | MIC (Fusobacterium nucleatum): > 128 µg/mL
SMILES: CC(C)=CCC[C@](C)(/C=C/c1ccc(O)cc1)/C=C/c1ccc(F)cc1
MBIC50 (Streptococcus mutans [1]): 8 µg/mL | MBC (Prevotella intermedia): 4 µg/mL (≈ 11.4 µM) | MBC (Streptococcus sanguinis [3]): 8 µg/mL (≈ 22.8 µM) | Ratio (Streptococcus mutans [4]): 2 | MBC (Porphyromonas gingivalis): 4 µg/mL (≈ 11.4 µM) | MBC (Actinomyces viscosus [7]): 8 µg/mL (≈ 22.8 µM) | MBC (Streptococcus mutans [8]): 4 µg/mL (≈ 11.4 µM) | MBC (Fusobacterium nucleatum): > 128 µg/mL
